High-throughput results deposited in PubChem by The Scripps Research Institute Molecular Screening Center.
An excerpt weighted towards active compounds, which were near 2% of everything screened.
M5 PAM: human M5 muscarinic receptor positive allosteric modulators, primary screen, CHO-K1 cells, Fluo-8 calcium fluorescence. 360,000 tested, 0.3% active. CHO-K1 hM5, ACh EC20 PAM; 0% = ACh EC20, 100% = ACh EC100. Muscarinic acetylcholine receptor M5 (Homo sapiens), P08912. activation, % at 3 µM;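 active means activation above the run cutoff, the mean activation of all test compounds plus 3 SD, cut at about 18% in these data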
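Assay system: CHO-K1 hM5 cells / Incubation: Fluo-8 loading 80 min at 37 °C plus 30 min room temperature / Technique: Fluo-8 calcium dye fluorescence, kinetic read / Repeats: single replicate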
M5 ag: human M5 muscarinic receptor agonists, primary screen, CHO-K1 cells, Fluo-8 calcium fluorescence; Muscarinic acetylcholine receptor M5 (Homo sapiens), P08912; CHO-K1 hM5 cells; 0% DMSO wells, 100% maximal acetylcholine response; activation, % at 3 µM; 360,000 tested, 0.19% active; AID 624037, 2012;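 active means activation above the run's mean over test compounds plus 3 SD, cut at about 23% in these data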;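 further: signal is peak over basal fluorescence ratio across the kinetic read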
CHRM1 antagonist: human M1 muscarinic receptor antagonists, primary screen, CHO-K1 cells, Fluo-8 calcium fluorescence, 1536-well; CHO-K1 hM1, ACh EC80 antagonist; 360,000 tested, 1.3% active; AID 588852, 2011; Muscarinic acetylcholine receptor M1 (Homo sapiens), P11229; inhibition, % at 3 µM;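 active means percent inhibition above its own plate's cutoff, namely the mean of that plate's compound wells plus 3 SD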;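 further: peak over basal fluorescence ratio during 140 s after agonist addition; 0% = ACh EC80 plus DMSO and 100% = DMSO alone without agonist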
Target sequence (P11229 whole entry, looked up): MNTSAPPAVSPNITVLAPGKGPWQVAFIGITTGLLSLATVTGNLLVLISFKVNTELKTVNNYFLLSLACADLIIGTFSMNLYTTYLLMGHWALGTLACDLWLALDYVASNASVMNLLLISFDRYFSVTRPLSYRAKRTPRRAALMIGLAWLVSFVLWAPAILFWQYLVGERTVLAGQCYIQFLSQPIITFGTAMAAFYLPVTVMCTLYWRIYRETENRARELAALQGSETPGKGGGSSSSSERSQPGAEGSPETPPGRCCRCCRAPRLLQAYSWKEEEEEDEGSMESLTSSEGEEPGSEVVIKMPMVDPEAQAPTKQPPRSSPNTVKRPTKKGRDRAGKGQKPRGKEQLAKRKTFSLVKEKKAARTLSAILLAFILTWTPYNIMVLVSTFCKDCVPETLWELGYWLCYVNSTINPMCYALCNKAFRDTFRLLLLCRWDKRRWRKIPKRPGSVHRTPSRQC
M5 antag: human M5 muscarinic receptor antagonists, primary screen, CHO cells, Fluo-8 calcium fluorescence | 360,000 tested, 0.59% active | AID 624040, 2012 | inhibition, % at 3 µM | CHO-hM5 cells, ACh EC80;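 active means inhibition above a per-plate cutoff, the mean of that plate's test compounds plus 3 SD, cut at about 27% in these data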;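 further: 0% = acetylcholine EC80 with DMSO and 100% = DMSO without agonist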
M1 PAM: human M1 muscarinic receptor positive allosteric modulators, primary screen, CHO-K1 cells, Fluo-8 calcium fluorescence, 1536-well. CHO-K1 hM1, ACh EC20; 0% = ACh EC20, 100% = maximal ACh. activation, % at 3 µM. 360,000 tested, 0.088% active; in the data active means activation above about 19%, passing the limit was not always enough
M1 ag: human M1 muscarinic receptor agonists, primary screen, Fluo-8 calcium fluorescence, CHO-K1 cells, HTS | activation, % at 3 µM | AID 588814, 2011 | CHO-K1 hM1, agonist mode; 0% DMSO, 100% acetylcholine EC100 | 360,000 tested, 0.33% active | Muscarinic acetylcholine receptor M1 (Homo sapiens), P11229;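 active means activation above the run's mean compound activation plus 3 SD, cut at about 16% in these data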;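 further: peak over basal fluorescence ratio within a 140 s kinetic read after compound addition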
Numbers without * were called inactive; . = no result shown.

SMILES	M5 PAM	M5 ag	CHRM1 antagonist	M5 antag	M1 PAM	M1 ag
CCCCn1c2ccccc2c2nnc(SCCN3CCCCC3)nc21	-13	-6	55*	18	-28	-10
O=C(Nc1ccc(F)cc1)Nc1ccc(N2CCCC2)c(S(=O)(=O)Nc2ccccc2Cl)c1	-14	3	22	29*	-10	-3
COCC(C)NC(C(=O)Nc1ccc(Cl)c([N+](=O)[O-])c1)c1ccccc1 (centres undefined)	-2	-1	3	0	31*	-6
COc1ccc(S(=O)(=O)NCC2CCCN(C(=O)CCC(F)(F)F)C2)cc1 (centres undefined)	39*	14	-11	11	12	0
O=C(Nc1ccc(Cl)c(C(F)(F)F)c1)c1ccncc1	-27	8	18	19	-9	-1
CC(C)CCNC(=O)Nc1ccc2c(c1)N(C)C(=O)CS2	-9	1	33*	4	-11	0
COc1ccc(C(O)(CCc2ccccc2)CCN2CCCCC2)cc1 (centres undefined)	-15	-11	84*	16	-33	-13
Cc1ccc(-n2c(-c3ccc(Br)cc3)c[n+]3c2CCc2ccc4cccnc4c2-3)cc1	-20	-8	91*	36*	-20	-6
CC(C)C#Cc1cnc2c(c1)C(=O)N([C@H](C)CO)C[C@@H](C)[C@H](CN(C)C(=O)Nc1ccccc1F)O2	8	0	-14	-9	23	0
CC(C)C[C@@H](CNCC(=O)[C@H](Cc1ccccc1)NC(=O)c1[nH]cnc1C(=O)N[C@@H](C)CN)NC(=O)c1nc[nH]c1C(=O)N[C@@H](C)C(=O)O	0	1	-7	4	13	4
COC(=O)[C@@]12C[C@@H](CC(=O)NCCCN3CCCC3=O)C(=O)N(CCc3ccc(OC)c(OC)c3)C1=CCC(C)(C)C2	10	2	.	-12	.	.
O=C(NCCN1CCC(n2c(=O)[nH]c3ccccc32)CC1)c1ccncc1	-2	1	.	0	.	.
Cc1cc(C(=O)CSc2nnnn2C)c(C)n1-c1ccc2c(c1)OCCO2	0	-15	21	-5	-13	-2
C[C@@H]1CN([C@H](C)CO)C(=O)CCCn2nncc2CO[C@H]1CN(C)Cc1cccnc1	1	2	-3	-9	-4	-7
CC(C)C[C@H]1CN(CCCC[C@@H]2CNC(=O)C(=O)N2CC2CCCCC2)C(=O)C(=O)N1Cc1ccccc1	-3	-2	.	0	.	.
OC1(C#CCCN2CCCCC2)c2ccccc2-c2ccccc21	-35	-17	99*	90*	-27	-8
O=C(c1cc(COc2cccc3cnccc23)on1)N1CCCC(CCCO)C1 (centres undefined)	-34	6	48*	23	-15	4
CCN(CC)c1ccc2c(Cl)c(Br)c(=O)oc2c1	-19	28*	78*	70*	-17	49*
C=CCN1C=CC(=CC=C(C#N)C#N)C=C1	-23	28*	25	20	-8	9
COC(=O)c1cc2c(ccn2-c2ccc(F)cc2)n1Cc1cccc(OC)c1	3	-1	-3	-3	10	-4
CCn1c(C)cc(C(=O)COC(=O)CNC(=O)c2ccco2)c1C	-6	0	-16	8	10	-1
Cc1cc(C(=O)CN2C(=O)NC(CC(C)C)C2=O)c(C)n1C1CC1 (centres undefined)	-2	6	-4	7	2	-1
CCCCCCN[C@H]1CCC2C3CC=C4C[C@@H](O)CC[C@]4(C)C3CC[C@@]21C (some centres undefined)	-18	-10	90*	12	-30	-4
NC(=O)C(c1ccccc1)C1CCCC1 (centres undefined)	-3	-1	-3	-11	2	0
CCOCCn1c(CN2CCN(c3ccccc3)CC2)nc2c1c(=O)n(C)c(=O)n2C	-5	-4	0	2	-5	-5
SMILES	M5 PAM	M5 ag	CHRM1 antagonist	M5 antag	M1 PAM	M1 ag
O=C(CN1CCN(c2ccc(O)cc2)CC1)NC(=O)NCc1ccco1	19*	0	-8	-8	6	-2
Cn1ccn(CCCCCCn2ccn(C)c2=S)c1=S	-1	0	-16	-1	4	-4
Fc1ccc(C(CCCn2nnc(-c3cccnc3)n2)c2ccc(F)cc2)cc1	-54	-10	27*	22	-8	-2
Cc1ccc2nc(-c3ccc(Cl)cc3)c(Cc3cccc(Cl)c3)n2c1	-20	-6	.	1	.	.
CC(C)C(=O)Nc1ccc(C(=O)N2CCCCCC2)cc1	3	-1	-11	-5	12	-2
COC(=O)[C@]12CCCCC=C1N(Cc1ccc3c(c1)OCO3)C(=O)[C@H](CC(=O)N1CCN(C(=O)c3ccco3)CC1)C2	-5	7	.	3	.	.
Cn1c(NCc2cccnc2)nc2cc(-c3cccc(C(=O)NCCO)c3)sc2c1=O	-5	1	-10	7	7	-2
COc1ccc(C(CNC(=O)c2ccc(Cl)c(NC(=O)c3cccs3)c2)N2CCCC2)cc1 (centres undefined)	-34	-9	46*	6	-27	-6
Cc1ccc(S(=O)(=O)N2CCC(c3nnc(SCCN4CCCC4)n3C)CC2)cc1	-5	-7	26*	8	-23	-11
CCCCCCNC(=O)O[C@H]1Cn2c(=O)ccc(=O)n2[C@@H]2CN(S(=O)(=O)c3ccc(C)cc3)C[C@]12O	0	-3	-10	6	2	-10
O=C1CC=Nc2ccc([N+](=O)[O-])cc21	-5	1	-5	-5	2	-1
CC(C)Cn1c(N)c(C(=O)COC(=O)/C=C/c2cccs2)c(=O)n(C)c1=O	-14	8	9	16	-5	5
Cc1cccc(C)c1NC(=O)C1(C)CN(S(C)(=O)=O)CC(=O)N1CCCN1CCOCC1 (centres undefined)	-3	1	.	-3	.	.
CCN(CC)CCOc1ccccc1C(C)=O	-16	-10	40*	16	-34	-14
Cc1ccc(C(=O)NCC(=O)NCC(=O)OCc2ccc(Oc3ccc([N+](=O)[O-])cc3)cc2)cc1	-22	2	24	31*	-9	1
CN(Cc1cnn(-c2ccccc2)c1)C(=O)c1cccc(S(=O)(=O)Nc2ccccc2F)c1	-2	1	-13	-3	3	-1
